From ChEMBL document CHEMBL5223075, “Discovery of thienothiazolocarboxamide analogues as novel anti-tubercular agent” (Bioorg Med Chem, 2020)
≈ marks a conversion by molar mass, not a printed value.

Columns and labels:
[1] = Metabolic stability in mouse liver microsome assessed as phase I mediated metabolite formation by measuring half-life; assay type: ADME; settings: microsomes
[2] = test system: Mycobacterium tuberculosis; assay: Antitubercular activity against Mycobacterium tuberculosis H37Rv ATCC 27294 expressing the green fluorescence protein infected in mouse RAW264.7 cells assessed as inhibition of bacterial growth pre-infected with cell followed by compound addition and measured after 5 days by Hoechst 33342 staining based analysis; assay type: functional, organism-based; settings: H37Rv ATCC 27294, RAW264.7, 120 h
Outline: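 RAW 264.7 cells, passages 2-9, were infected with washed H37Rv-GFP at MOI 20 for 2 h at 37°C with shaking. Cells were washed and plated at 20,000/well over 2-fold compound dilutions for 5 days. Nuclei were stained with 5 µM Hoechst (final) and 3 fields/well imaged. Four parameters (cell count, bacterial area, area per infected cell, infected-cell ratio) were each fitted by 4-parameter sigmoid, and the IC50s averaged.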

[3] = Metabolic stability in human liver microsome assessed as phase I mediated metabolite formation by measuring half-life; assay type: ADME; settings: microsomes
[4] = test system: Mycobacterium tuberculosis; assay: Antitubercular activity against Mycobacterium tuberculosis H37Rv ATCC 27294 expressing the green fluorescence protein assessed as inhibition of bacterial growth by measuring GFP fluorescence incubated for 5 days by fluorescence based plate reader analysis; assay type: functional, organism-based; settings: H37Rv ATCC 27294, 120 h
Outline: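 H37Rv-GFP was grown 14 days in 7H9/OADC/Tween/glycerol/hygromycin, washed, and seeded at ~3×10^6 CFU/mL. Compounds were given as 10-point 2-fold series starting at 20 or 1 µM, in 1% DMSO final. Plates ran 5 days at 37°C, 5% CO2, with rifampicin 1 µg/mL as positive control. GFP fluorescence was read and IC50 taken from a 4-parameter sigmoid fit.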

[5] = Solubility of the compound at pH 7.4; assay type: physicochemical; settings: buffer
[6] = Solubility of the compound at pH 2.1; assay type: physicochemical; settings: buffer
[7] = Protein binding in mouse plasma; assay type: ADME, cell-free; settings: read-out: PPB (converted)
[8] = Protein binding in human plasma; assay type: ADME, cell-free; settings: read-out: PPB (converted)
[9] = Metabolic stability in human liver microsome assessed as phase II mediated metabolite formation by measuring half-life; assay type: ADME; settings: microsomes
[10] = Volume of distribution at steady state in BALB/c mouse at 2 mg/kg, iv by LC-MS analysis; assay type: ADME, organism-based; settings: in vivo, read-out: Vdss
Outline: (§1)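 Female BALB/c mice, 6-8 weeks old. Dosed i.v. at 2 or 3 mg/kg, or orally at 10 mg/kg. Vehicles varied by compound: DMSO/Captisol, DMSO/PEG400/SBE-b-CD, or DMSO/Cremophor EL/Captisol. Blood was held at 4°C within 1 h, then centrifuged at 3200 × g for 10 min at 4°C. Plasma was kept at 4°C, and compound levels were measured by LC-MS.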

[11] = Cmax in BALB/c mouse at 10 mg/kg, po by LC-MS analysis; assay type: ADME, organism-based; set-up: dose 10 mg/kg, route po; settings: in vivo; outline: as §1
[12] = Metabolic stability in mouse liver microsome assessed as phase II mediated metabolite formation by measuring half-life; assay type: ADME; settings: microsomes
[13] = Clearance in BALB/c mouse at 2 mg/kg, iv by LC-MS analysis; assay type: ADME, organism-based; settings: in vivo; outline: as §1
[14] = Half-life in BALB/c mouse at 2 mg/kg, iv by LC-MS analysis; assay type: ADME, organism-based; settings: in vivo; outline: as §1
[15] = Stability in human plasma measured after 4 hrs; assay type: ADME, cell-free; settings: read-out: Stability
[16] = Stability in mouse plasma measured after 4 hrs; assay type: ADME, cell-free; settings: read-out: Stability

SMILES: COc1cc(NC(=O)c2cc3sc(N4CCCCC4)nc3s2)cc(OC)c1
- t1/2 [1]: 0.56 h
- IC50 [2]: > 20000 nM
- t1/2 [3]: 0.408 h
- IC50 [4]: > 20000 nM

SMILES: Cc1nc2cc(NC(=O)c3cc4sc(N5CCC(O)CC5)nc4s3)ccc2o1
- t1/2 [1]: > 1 h
- IC50 [2]: 460 nM
- solubility [5]: 2.4 µg/mL (≈ 5.79 µM)
- solubility [6]: 9.7 µg/mL (≈ 23.4 µM)
- t1/2 [3]: > 1 h
- IC50 [4]: 640 nM

SMILES: Cc1nc2cc(NC(=O)c3cc4sc(N5CCOCC5)nc4s3)ccc2o1
- t1/2 [1]: > 1 h
- IC50 [2]: 200 nM
- solubility [5]: 0.82 µg/mL (≈ 2.05 µM)
- fraction unbound [7]: 0.001
- fraction unbound [8]: 0.012
- solubility [6]: 5.3 µg/mL (≈ 13.2 µM)
- t1/2 [9]: > 1 h
- t1/2 [3]: > 1 h
- IC50 [4]: 420 nM
- Vd [10]: 0.626 L/kg
- Cmax [11]: 313 ng/mL
- t1/2 [12]: > 1 h
- clearance [13]: 121 mL/min/kg
- half-life [14]: 0.33 h
- remaining at 4 h [15]: 86.8%
- remaining at 4 h [16]: 74.7%

SMILES: CO[C@H]1/C=C/O[C@@]2(C)Oc3c(C)c(O)c4c(O)c(c(/C=N/N5CCN(C)CC5)c(O)c4c3C2=O)NC(=O)/C(C)=C\C=C\[C@H](C)[C@H](O)[C@@H](C)[C@@H](O)[C@@H](C)[C@H](OC(C)=O)[C@@H]1C [RIFAMPIN]
- IC50 [2]: 60 nM
- IC50 [4]: 10 nM

SMILES: O=C(Nc1ccc(-c2ccc(Cl)cn2)cc1)c1cc2sc(NCCN3CCOCC3)nc2s1
- IC50 [2]: 210 nM
- solubility [5]: 0.2 µg/mL (≈ 0.4 µM)
- solubility [6]: 43.4 µg/mL (≈ 86.8 µM)
- IC50 [4]: 3200 nM

SMILES: O=C(Nc1ccc(-c2ccc(F)cc2)nc1)c1cc2sc(NCCN3CCOCC3)nc2s1
- IC50 [2]: 370 nM
- solubility [5]: 0.57 µg/mL (≈ 1.18 µM)
- solubility [6]: > 50 µg/mL
- IC50 [4]: 4600 nM

SMILES: O=C(Nc1ccc(Cl)cc1)c1cc2sc(N3CCCCC3)nc2s1
- IC50 [2]: 110 nM
- IC50 [4]: 1100 nM

SMILES: O=C(Nc1ccc(-c2ccc(C(F)(F)F)cn2)cc1)c1cc2sc(NCCN3CCOCC3)nc2s1
- IC50 [2]: 210 nM
- solubility [5]: 9.8 µg/mL (≈ 18.4 µM)
- solubility [6]: 44.3 µg/mL (≈ 83 µM)
- IC50 [4]: 4500 nM

SMILES: Cc1nc2cc(NC(=O)c3cc4sc(N(C)CCCO)nc4s3)ccc2o1
- IC50 [2]: 700 nM
- IC50 [4]: 1000 nM

SMILES: COc1ccc(NC(=O)c2cc3sc(N4CCNCC4)nc3s2)cc1
- IC50 [2]: 2100 nM
- IC50 [4]: 13700 nM

SMILES: COc1ccc(CNC(=O)c2cc3sc(N4CCCCC4)nc3s2)cc1
- IC50 [2]: > 20000 nM
- IC50 [4]: > 20000 nM

SMILES: COc1ccc(NC(=O)c2cc3sc(N4CCC(F)(F)CC4)nc3s2)cc1
- IC50 [2]: 330 nM
- IC50 [4]: 1100 nM

SMILES: COc1ccc(NC(=O)c2cc3sc(N4CCN(C)CC4)nc3s2)cc1
- IC50 [2]: 110 nM
- IC50 [4]: 1300 nM

SMILES: O=C(Nc1ccc(-c2ccc(F)cc2)cn1)c1cc2sc(NCCN3CCOCC3)nc2s1
- IC50 [2]: 360 nM
- solubility [5]: 0.56 µg/mL (≈ 1.16 µM)
- solubility [6]: 44.2 µg/mL (≈ 91.4 µM)
- IC50 [4]: 4700 nM

SMILES: COc1ccc(NC(=O)c2cc3sc(N4CCCCC4)nc3s2)cc1
- IC50 [2]: 170 nM
- IC50 [4]: 830 nM
